Results reported in ChEMBL document CHEMBL1139486, “Novel benzopyridothiadiazepines as potential active antitumor agents” (J Med Chem, 2005).

Assays:
L1210 [1] = assay: Antiproliferative activity against mouse L1210 cells after 48 hrs relative control; format: functional, cell-based; settings: L1210, 48 h
Outline: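 L1210 cells grown in RPMI 1640 with 10% fetal calf serum, 2 mM L-glutamine, penicillin/streptomycin and 10 mM HEPES (pH 7.4). Cells were exposed 48 h to graded drug concentrations, then MTT was added for 4 h at 37 °C. Formazan was dissolved in DMSO and OD read at 540 nm. IC50 came from linear regression on the linear part of the dose-response curve, in triplicate.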

L1210 [2] = assay: Cell cycle perturbations in mouse L1210 cells assessed as accumulation in G1 phase after 21 hrs at 5 uM relative to control; format: functional
Outline: (§1)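 L1210 cells in RPMI 1640 with 10% fetal calf serum, 2 mM L-glutamine, antibiotics and 10 mM HEPES (pH 7.4) were exposed for 21 h (two doubling times). They were fixed in 70% ethanol and stained 30 min at 20 °C in D-PBS with […] RNAse and […] propidium iodide. 10⁴ cells per sample were analysed by flow cytometry for % G1, S, G2+M and 8N.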

L1210 [3] = assay: Cell cycle perturbations in mouse L1210 cells assessed as accumulation in S phase after 21 hrs at 5 uM relative to control; format: functional; outline: as §1
L1210 [4] = assay: Cell cycle perturbations in mouse L1210 cells assessed as accumulation in G2+M phase after 21 hrs at 5 uM relative to control; format: functional; outline: as §1
L1210 [5] = assay: Cell cycle perturbations in mouse L1210 cells assessed as accumulation in 8N phase after 21 hrs at 5 uM relative to control; format: functional; outline: as §1
L1210 [6] = assay: Cell cycle perturbations in mouse L1210 cells assessed as accumulation in G1 phase after 21 hrs at 0.5 uM relative to control; format: functional
L1210 [7] = assay: Cell cycle perturbations in mouse L1210 cells assessed as accumulation in S phase after 21 hrs at 0.5 uM relative to control; format: functional
L1210 [8] = assay: Cell cycle perturbations in mouse L1210 cells assessed as accumulation in G2+M phase after 21 hrs at 0.5 uM relative to control; format: functional
L1210 [9] = assay: Cell cycle perturbations in mouse L1210 cells assessed as accumulation in 8N phase after 21 hrs at 0.5 uM relative to control; format: functional

| Structure (SMILES) | IC50 (L1210 [1]) | further results |
| --- | --- | --- |
| COc1ccc(CN2C=CC=C3C2=Nc2cc(Cl)ccc2S(=O)(=O)N3C)cc1 | 1.5 µM |  |
| COc1ccc(CN2C=CC=C3C2=Nc2cc(Cl)ccc2N(C)S3(=O)=O)cc1 | 5.4 µM |  |
| COc1ccc(CN2C=CC=C3C2=Nc2cc(OC)ccc2N(C)S3(=O)=O)cc1 | > 10 µM |  |
| COc1ccc(CCN2c3cc(Cl)ccc3S(=O)(=O)N(C)c3cccnc32)cc1 | > 10 µM |  |
| COc1ccc(CCN2c3ccccc3N(C)S(=O)(=O)c3cccnc32)cc1 | > 10 µM |  |
| COc1ccc(CCCN2C=CC=C3C2=Nc2ccccc2S(=O)(=O)N3C)cc1 | > 10 µM |  |
| COc1ccc(CN2c3cc(Cl)ccc3N(C)S(=O)(=O)c3cccnc32)cc1 | 8.7 µM |  |
| COc1ccc(CCN2C=CC=C3C2=Nc2cc(OC)ccc2N(C)S3(=O)=O)cc1 | 1.5 µM | Activity (L1210 [2]): 5%; Activity (L1210 [3]): 7%; Activity (L1210 [4]): 17%; Activity (L1210 [5]): 71% |
| COc1ccc(CN2C=CC=C3C2=Nc2ccc(Cl)cc2S(=O)(=O)N3C)cc1 | > 10 µM |  |
| COc1ccc(CCCN2C=CC=C3C2=Nc2cc(OC)ccc2S(=O)(=O)N3C)cc1 | > 50 µM |  |
| COc1ccc(CN2c3cc(OC)ccc3N(C)S(=O)(=O)c3cccnc32)cc1 | 8.3 µM |  |
| COc1ccc(CN2C=CC=C3C2=Nc2ccccc2N(C)S3(=O)=O)cc1 | > 10 µM |  |
| COc1ccc(CN2C=CC=C3C2=Nc2cc(OC)ccc2S(=O)(=O)N3C)cc1 | > 50 µM |  |
| COc1ccc(CCN2C=CC=C3C2=Nc2ccc(Cl)cc2N(C)S3(=O)=O)cc1 | 0.23 µM | Activity (L1210 [6]): 3%; Activity (L1210 [7]): 6%; Activity (L1210 [8]): 21%; Activity (L1210 [9]): 70% |
| COc1ccc(CCN2C=CC=C3C2=Nc2cc(C(F)(F)F)ccc2S(=O)(=O)N3C)cc1 | > 10 µM |  |
| CN(C)CCOc1ccc(CCN2C=CC=C3C2=Nc2ccccc2S(=O)(=O)N3C)cc1 | > 10 µM |  |
| COc1ccc(CN2c3ccccc3S(=O)(=O)N(C)c3cccnc32)cc1 | > 10 µM |  |
| COc1cc(CN2c3ccccc3S(=O)(=O)N(C)c3cccnc32)cc(OC)c1OC | > 10 µM |  |
| CN1C2=CC=CN(CCc3ccc(O)cc3)C2=Nc2ccccc2S1(=O)=O | > 10 µM |  |
| COc1ccc(CN2c3ccccc3N(Cc3ccc(OC)cc3)S(=O)(=O)c3cccnc32)cc1 | > 100 µM |  |
| COc1ccc(CN2c3cc(C)ccc3S(=O)(=O)N(C)c3cccnc32)cc1 | > 10 µM |  |
| COc1ccc(CCCN2C=CC=C3C2=Nc2cc(C)ccc2S(=O)(=O)N3C)cc1 | > 10 µM |  |
| COc1ccc(CCN2c3cc(C)ccc3N(C)S(=O)(=O)c3cccnc32)cc1 | > 10 µM |  |
| COc1ccc(CCCN2C=CC=C3C2=Nc2ccccc2N(C)S3(=O)=O)cc1 | 8.3 µM |  |
| COc1cc(CN2C=CC=C3C2=Nc2ccccc2S(=O)(=O)N3C)cc(OC)c1OC | > 10 µM |  |
| COc1ccc(CN2C=CC=C3C2=Nc2cc(C)ccc2S(=O)(=O)N3C)cc1 | 9 µM |  |
| COc1ccc(CCN2c3ccc(Cl)cc3N(C)S(=O)(=O)c3cccnc32)cc1 | > 10 µM |  |
| COc1ccc(CN2C=CC=C3C2=Nc2cc(C)ccc2N(C)S3(=O)=O)cc1 | 9.2 µM |  |
| COc1ccc(CN2C=CC=C3C2=Nc2ccc(Cl)cc2N(C)S3(=O)=O)cc1 | 4.1 µM |  |
